Test results taken from ChEMBL document CHEMBL4373711, “Development of 3,5-Dinitrophenyl-Containing 1,2,4-Triazoles and Their Trifluoromethyl Analogues as Highly Efficient Antitubercular Agents Inhibiting Decaprenylphosphoryl-β-d-ribofuranose 2'-Oxidase” (J Med Chem, 2019).
Activity calls are given as the source filed them. The rule behind the calls is not given here.

Experiments:
[1] = Genotoxicity in Salmonella typhimurium TA100 at 30 uM in absence of rat liver S9 fraction by Ames test; assay type: toxicity; conditions: salmonella enterica subsp. enterica serovar typhimurium, s9, 30 µM
[2] = Genotoxicity in Salmonella typhimurium TA98 at 30 uM in absence of rat liver S9 fraction by Ames test; assay type: toxicity; conditions: salmonella enterica subsp. enterica serovar typhimurium, s9, 30 µM
[3] = biological target: T1, Decaprenylphosphoryl-beta-D-ribose oxidase (Mycobacterium tuberculosis (strain ATCC 25618 / H37Rv)) (UniProt P9WJF1); experiment: Inhibition of DprE1 in Mycobacterium tuberculosis H37Rv assessed as accumulation of trehalose dimycolates at 10 times MIC measured after 24 hrs in presence of [14C]-acetate by TLC-based autoradiography
T1 sequence (whole entry): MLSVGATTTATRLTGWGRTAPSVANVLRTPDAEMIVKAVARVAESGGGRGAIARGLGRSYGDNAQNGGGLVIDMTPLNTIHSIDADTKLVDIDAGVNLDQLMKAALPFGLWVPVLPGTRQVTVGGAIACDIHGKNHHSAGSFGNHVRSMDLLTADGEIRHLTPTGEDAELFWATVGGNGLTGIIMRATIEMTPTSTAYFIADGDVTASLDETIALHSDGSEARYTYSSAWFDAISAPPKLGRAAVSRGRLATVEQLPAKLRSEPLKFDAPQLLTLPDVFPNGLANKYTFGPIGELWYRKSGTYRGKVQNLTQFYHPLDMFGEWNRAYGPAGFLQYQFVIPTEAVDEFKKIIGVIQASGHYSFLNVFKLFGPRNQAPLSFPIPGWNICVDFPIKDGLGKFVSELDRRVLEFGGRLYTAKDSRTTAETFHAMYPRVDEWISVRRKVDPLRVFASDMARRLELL
How it was run: (§1)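 M. tuberculosis H37Rv cultures were exposed to compound at final 10× or 100× MIC, or to DMSO, together with [14C]-acetate at 1 µCi/ml final. After 24 h, lipids were extracted in CHCl3/CH3OH (2:1) for 2 h at 65 °C and given two Folch washes. Extracts were run on TLC in CHCl3/CH3OH/H2O (20:4:0.5), then autoradiographed for 7 days at -80 °C.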

[4] = biological target: T2, Decaprenylphosphoryl-beta-D-ribose oxidase (Mycobacterium smegmatis (strain ATCC 700084 / mc(2)155)) (UniProt A0R607); experiment: Inhibition of DprE1 in Mycolicibacterium smegmatis MC2 155 lysate assessed as reduction in epimerization of P[14C]RPP to DP[14C]A at 70 uM measured after 1.5 hrs in presence of NADH by TLC-based autoradiography; assay type: subcellular
T2 sequence (whole entry): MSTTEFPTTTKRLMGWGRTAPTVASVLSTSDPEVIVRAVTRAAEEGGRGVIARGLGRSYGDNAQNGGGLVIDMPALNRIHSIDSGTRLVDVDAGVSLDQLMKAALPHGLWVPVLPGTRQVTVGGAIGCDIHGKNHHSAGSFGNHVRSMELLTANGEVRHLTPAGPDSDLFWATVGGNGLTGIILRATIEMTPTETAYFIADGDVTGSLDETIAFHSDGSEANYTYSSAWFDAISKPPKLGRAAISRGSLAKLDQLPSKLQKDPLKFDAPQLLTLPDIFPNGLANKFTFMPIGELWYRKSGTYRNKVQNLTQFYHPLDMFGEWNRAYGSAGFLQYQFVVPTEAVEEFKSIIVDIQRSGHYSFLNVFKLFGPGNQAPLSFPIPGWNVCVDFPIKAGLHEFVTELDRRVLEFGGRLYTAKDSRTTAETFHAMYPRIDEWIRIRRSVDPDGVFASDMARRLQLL
How it was run: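 Cell-free DPA synthesis used a membrane/cell-envelope fraction (430 µg), spun at 100 000 × g, from sonicated M. smegmatis mc2155. The fraction was incubated 1.5 h with 15,000 dpm P[14C]RPP and NADH. BTZ was used at 70 µM and test compounds at 700 µM final, both added from DMSO stocks. Lipids were extracted, 25% was resolved by TLC, and autoradiography ran 8 days at -80 °C.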

[5] = biological target: T1, Decaprenylphosphoryl-beta-D-ribose oxidase (Mycobacterium tuberculosis (strain ATCC 25618 / H37Rv)); experiment: Inhibition of DprE1 in Mycobacterium tuberculosis H37Rv assessed as accumulation of trehalose monomycolates at 10 times MIC measured after 24 hrs in presence of [14C]-acetate by TLC-based autoradiography; how it was run: as §1

## [N-]=[N+]=[N-].[Na+] [SODIUM AZIDE]
[1]
  Activity: Toxic

## O=[N+]([O-])c1ccc2c(c1)Cc1ccccc1-2 [2-NITROFLUORENE]
[2]
  Activity: Toxic

## C[C@H]1COC2(CCN(c3nc(=O)c4cc(C(F)(F)F)cc([N+](=O)[O-])c4s3)CC2)O1
[3]
  inhibition: Active
[4]
  inhibition: Active
[5]
  inhibition: Active
